Laboratory results as given in ChEMBL document CHEMBL1128667 (J Med Chem, 1995).

How the values were obtained:
[1] = target: Mu-type opioid receptor (Rattus norvegicus, UniProt P33535); experiment: Ability to inhibit [3H]DAMGO binding to rat brain Opioid receptor mu 1
Procedure, shortened: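 Rat brain membranes labelled with [3H]DAMGO (1-3 nM), 4 h at 25 °C in 50 mM Tris-HCl pH 7.4 with protease inhibitor cocktail. Nonspecific with 20 μM levallorphan. 8–10 concentrations, run twice; dilutions in Tris with 1 mg/mL BSA, 1 mM stocks in Tris containing 10% DMSO/5% Emulphor. IC50 and slope factor from curve fitting.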

[2] = target: Sigma 2 receptor; experiment: Ability to inhibit [3H](+)-DTG binding to rat liver Sigma receptor type 2 in presence of dextrallorphan
Procedure, shortened: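 Rat liver membranes (male Sprague–Dawley, 150–200 g; Tris/sucrose homogenisation, differential centrifugation, 25 °C preincubation). 160 μg protein with 5 nM [3H]DTG plus 1 μM dextrallorphan to mask σ1, 50 mM Tris-HCl pH 8.0, 120 min at 25 °C. Nonspecific with 10 μM haloperidol. Filtration. 12 concentrations (0.05–10 000 or 0.5–100 000 nM); Ki via Cheng–Prusoff with Scatchard Kd; 2–3 experiments in duplicate, ±SEM.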

[3] = target: Delta-type opioid receptor (Rattus norvegicus, UniProt P33533); experiment: Ability to inhibit [3H]DADLE binding to rat brain delta receptor
Procedure, shortened: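 [3H]DADLE (1.7-2.5 nM) on rat brain membranes, 3-4 h at 25 °C in 10 mM Tris-HCl pH 7.4 with 100 mM choline chloride, 3 mM MnCl2, 100 nM DAMGO blocking μ sites, and protease inhibitors. Nonspecific with 20 μM levallorphan. 8–10 concentrations, run twice; dilutions in Tris/1 mg/mL BSA. IC50 and slope factor from curve fitting.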

[4] = tested on: Sigma 2 receptor; experiment: Ratio of binding affinity towards guinea-pig brain […] receptor to rat liver sigma-2 receptor
[5] = target: Kappa-type opioid receptor (Cavia porcellus, UniProt P41144); experiment: Ability to inhibit [3H]U-69593 binding to guinea pig Opioid receptor kappa 1
Procedure, shortened: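 Guinea pig brain membranes depleted of μ and δ sites by BIT/FIT pretreatment, labelled with [3H]U69,593 (1.2-2.3 nM), 4-6 h at 25 °C in 50 mM Tris-HCl pH 7.4 with protease inhibitors and 1 μg/mL captopril. Nonspecific with 1 μM U69,593. 8–10 concentrations, run twice; IC50 and slope factor from curve fitting.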

[6] = Ability to inhibit [3H](+)-pentazocine binding to guinea pig brain Sigma receptor type 1

Sequence of Delta-type opioid receptor (P33533 whole entry): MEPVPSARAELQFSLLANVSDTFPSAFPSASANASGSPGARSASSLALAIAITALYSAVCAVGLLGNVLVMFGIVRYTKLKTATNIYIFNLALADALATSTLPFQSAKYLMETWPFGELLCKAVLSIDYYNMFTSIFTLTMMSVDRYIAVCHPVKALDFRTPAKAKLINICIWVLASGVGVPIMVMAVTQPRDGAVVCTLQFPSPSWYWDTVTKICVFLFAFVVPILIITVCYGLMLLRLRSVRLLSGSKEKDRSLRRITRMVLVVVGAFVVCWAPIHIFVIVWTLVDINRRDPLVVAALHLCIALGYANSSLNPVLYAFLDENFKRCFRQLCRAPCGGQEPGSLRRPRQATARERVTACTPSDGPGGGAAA
Sequence of Kappa-type opioid receptor (P41144 whole entry): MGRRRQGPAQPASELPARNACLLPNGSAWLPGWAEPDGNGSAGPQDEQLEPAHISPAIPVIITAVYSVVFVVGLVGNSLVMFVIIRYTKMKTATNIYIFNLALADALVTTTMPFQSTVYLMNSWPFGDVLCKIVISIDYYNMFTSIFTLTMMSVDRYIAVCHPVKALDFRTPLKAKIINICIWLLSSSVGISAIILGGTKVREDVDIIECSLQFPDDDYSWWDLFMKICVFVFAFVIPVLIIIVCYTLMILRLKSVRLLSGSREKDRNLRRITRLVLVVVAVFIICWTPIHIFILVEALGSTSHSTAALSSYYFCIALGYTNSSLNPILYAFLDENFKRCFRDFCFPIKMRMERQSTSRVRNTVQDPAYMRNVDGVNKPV
Sequence of Mu-type opioid receptor (P33535 whole entry): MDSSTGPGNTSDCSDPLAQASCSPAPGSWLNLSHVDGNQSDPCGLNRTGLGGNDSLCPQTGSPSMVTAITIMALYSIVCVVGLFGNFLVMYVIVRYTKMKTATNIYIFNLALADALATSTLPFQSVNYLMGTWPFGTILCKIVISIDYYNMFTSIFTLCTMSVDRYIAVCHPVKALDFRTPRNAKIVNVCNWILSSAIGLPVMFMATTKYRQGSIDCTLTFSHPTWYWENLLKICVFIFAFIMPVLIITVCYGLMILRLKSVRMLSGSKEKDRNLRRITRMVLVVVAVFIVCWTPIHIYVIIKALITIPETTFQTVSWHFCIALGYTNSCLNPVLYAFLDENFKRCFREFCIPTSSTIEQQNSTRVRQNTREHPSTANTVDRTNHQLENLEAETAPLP

## COc1cccc(/C=C2/C(=O)CC3(c4cccc(O)c4)CCN(C)C2C3)c1 (single isomer, unassigned; (-)) [listing 1 of 2 here]
[1]
  Ki: 31.4 nM
[2]
  Ki: 46.3 nM
[3]
  Ki: > 400 nM

## CN1CCC2(c3cccc(O)c3)CC(=O)/C(=C/c3ccccc3)C1C2 (stereo in doubt; (-)-2) [listing 1 of 2 here]
[4]
  Ratio: 0.06

## COc1cccc(C23CCN(C)C(C2)/C(=C\c2ccccc2)C(=O)C3)c1 (single isomer, unassigned; (+)) [listing 1 of 2 here]
[5]
  Ki: > 500 nM
[2]
  Ki: 52 nM

## CN1CCC2(c3cccc(O)c3)CC(=O)/C(=C/c3ccc(Cl)c(Cl)c3)C1C2 (single isomer, unassigned; (-))
[1]
  Ki: 45.1 nM
[2]
  Ki: 35.5 nM
[3]
  Ki: > 500 nM

## COc1cccc(C23CCN(C)C(C2)/C(=C\c2ccccc2)C(=O)C3)c1 (stereo in doubt; 10) [listing 1 of 2 here]
[5]
  Ki: > 1000 nM
[6]
  Ki: 138 nM
[1]
  Ki: > 250 nM
[2]
  Ki: 81.7 nM
[3]
  Ki: > 500 nM

## CN1CCC2(c3cccc(O)c3)CC(=O)/C(=C/c3ccc(Cl)cc3)C1C2 (stereo in doubt; 5) [listing 1 of 2 here]
[1]
  Ki: 21.6 nM
[2]
  Ki: 9.5 nM
[3]
  Ki: > 1000 nM

## COc1cccc(/C=C2/C(=O)CC3(c4cccc(O)c4)CCN(C)C2C3)c1 (stereo in doubt; 6) [listing 1 of 2 here]
[4]
  Ratio: 0.18

## CN1CCC2(c3cccc(O)c3)CC(=O)/C(=C/c3cccc(I)c3)C1C2 (stereo not drawn)
[5]
  Ki: > 500 nM
[1]
  Ki: 9.1 nM
[2]
  Ki: 24 nM
[3]
  Ki: 141 nM
[4]
  Ratio: 68

## COc1cccc(/C=C2/C(=O)CC3(c4cccc(O)c4)CCN(C)C2C3)c1 (single isomer, unassigned; (+)) [listing 1 of 2 here]
[1]
  Ki: 12.6 nM
[2]
  Ki: 38.2 nM
[3]
  Ki: 175 nM

## CN1CCC2(c3cccc(O)c3)CC(=O)/C(=C/c3ccccc3)C1C2 (stereo in doubt; (-)-2) [listing 2 of 2 here]
[5]
  Ki: 889 nM
[1]
  Ki: 392 nM
[2]
  Ki: 154 nM
[3]
  Ki: 1990 nM

## COc1cccc(/C=C2/C(=O)CC3(c4cccc(O)c4)CCN(C)C2C3)c1 (single isomer, unassigned; (-)) [listing 2 of 2 here]
[4]
  Ratio: 0.12

## COc1ccc(/C=C2/C(=O)CC3(c4cccc(O)c4)CCN(C)C2C3)cc1 (stereo in doubt; 4) [listing 1 of 2 here]
[1]
  Ki: 4.1 nM
[2]
  Ki: 35 nM
[3]
  Ki: 7.1 nM

## CN1CCC2(c3cccc(O)c3)CC(=O)/C(=C/c3ccc(Cl)cc3)C1C2 (single isomer, unassigned; (-)) [listing 1 of 2 here]
[4]
  Ratio: 0.69

## COc1cccc(C23CCN(C)C(C2)/C(=C\c2ccccc2)C(=O)C3)c1 (stereo in doubt; 10) [listing 2 of 2 here]
[4]
  Ratio: 1.7

## CN1CCC2(c3cccc(O)c3)CC(=O)/C(=C/c3ccccc3)C1C2 (stereo in doubt; 2) [listing 1 of 2 here]
[6]
  Ki: 23.3 nM
[2]
  Ki: 37 nM

## CN1CCC2(c3cccc(O)c3)CC(=O)/C(=C/c3ccc(Cl)cc3)C1C2 (stereo in doubt; 5) [listing 2 of 2 here]
[4]
  Ratio: 4

## COc1ccc(/C=C2/C(=O)CC3(c4cccc(O)c4)CCN(C)C2C3)cc1 (single isomer, unassigned; (+)) [listing 1 of 2 here]
[4]
  Ratio: 88

## COc1cccc(/C=C2/C(=O)CC3(c4cccc(O)c4)CCN(C)C2C3)c1 (single isomer, unassigned; (+)) [listing 2 of 2 here]
[4]
  Ratio: 157

## COc1ccc(/C=C2/C(=O)CC3(c4cccc(O)c4)CCN(C)C2C3)cc1 (single isomer, unassigned; (-)) [listing 1 of 2 here]
[1]
  Ki: 27 nM
[2]
  Ki: 81.3 nM
[3]
  Ki: > 500 nM

## CN1CCC2(c3cccc(O)c3)CC(=O)/C(=C/C3CC3)C1C2 (stereo not drawn)
[5]
  Ki: > 500 nM
[1]
  Ki: 11.2 nM
[2]
  Ki: 356 nM
[3]
  Ki: > 1000 nM
[4]
  Ratio: 0.18

## CN1CCC2(c3cccc(O)c3)CC(=O)/C(=C/c3ccc(Cl)cc3)C1C2 (single isomer, unassigned; (-)) [listing 2 of 2 here]
[5]
  Ki: > 500 nM
[1]
  Ki: 48.2 nM
[2]
  Ki: 26.5 nM
[3]
  Ki: > 500 nM

## CN1CCC2(c3cccc(O)c3)CC(=O)/C(=C/c3cccc(Cl)c3)C1C2 (stereo in doubt; (+)-7) [listing 1 of 2 here]
[4]
  Ratio: 138

## COc1ccc(/C=C2/C(=O)CC3(c4cccc(O)c4)CCN(C)C2C3)cc1 (stereo in doubt; 4) [listing 2 of 2 here]
[4]
  Ratio: 0.53

## COc1ccc(/C=C2/C(=O)CC3(c4cccc(O)c4)CCN(C)C2C3)cc1 (single isomer, unassigned; (-)) [listing 2 of 2 here]
[4]
  Ratio: 0.1

## CN1CCC2(c3cccc(O)c3)CC(=O)/C(=C/c3ccc(Cl)c(Cl)c3)C1C2 (single isomer, unassigned; (+))
[1]
  Ki: 4.5 nM
[2]
  Ki: 13.4 nM
[3]
  Ki: 271 nM

## CN1CCC2(c3cccc(O)c3)CC(=O)CC1C2 (stereo in doubt; (-)-1)
[2]
  Ki: 25 nM

## CN1CCC2(c3cccc(O)c3)CC(=O)CC1C2 (single isomer, unassigned; (+))
[5]
  Ki: 2540 nM
[1]
  Ki: 35.5 nM
[3]
  Ki: 505 nM

## CN1CCC2(c3cccc(O)c3)CC(=O)/C(=C/c3ccccc3)C1C2 (stereo in doubt; 2) [listing 2 of 2 here]
[4]
  Ratio: 0.63

## CN1CCC2(c3cccc(O)c3)CC(=O)/C(=C/c3ccc(Cl)c(Cl)c3)C1C2 (stereo in doubt; 3)
[6]
  Ki: 65.3 nM
[2]
  Ki: 71.8 nM

## CN1CCC2(c3cccc(O)c3)CC(=O)/C(=C/c3ccc(Cl)cc3)C1C2 (stereo in doubt; (+)-5) [listing 1 of 2 here]
[4]
  Ratio: 119

## CN1CCC2(c3cccc(O)c3)CC(=O)/C(=C/c3cccc(Cl)c3)C1C2 (stereo in doubt; 7) [listing 1 of 2 here]
[4]
  Ratio: 1.5

## COc1cccc(C23CCN(C)C(C2)/C(=C\c2ccccc2)C(=O)C3)c1 (single isomer, unassigned; (+)) [listing 2 of 2 here]
[4]
  Ratio: 2.8

## CN1CCC2(c3cccc(O)c3)CC(=O)/C(=C/c3ccc(Cl)cc3)C1C2 (stereo in doubt; (+)-5) [listing 2 of 2 here]
[1]
  Ki: 6.4 nM
[2]
  Ki: 6.4 nM
[3]
  Ki: 336 nM

## CN1CCC2(c3cccc(O)c3)CC(=O)/C(=C/c3cccc(Cl)c3)C1C2 (stereo in doubt; (+)-7) [listing 2 of 2 here]
[5]
  Ki: > 500 nM
[1]
  Ki: 11.8 nM
[2]
  Ki: 22.4 nM
[3]
  Ki: 217 nM

## CN1CCC2(c3cccc(O)c3)CC(=O)/C(=C/c3cccc(Cl)c3)C1C2 (stereo in doubt; (-)-7) [listing 1 of 2 here]
[4]
  Ratio: 0.25

## CN1CCC2(c3cccc(O)c3)CC(=O)/C(=C/c3ccc(I)cc3)C1C2 (single isomer, unassigned; (+))
[5]
  Ki: > 1000 nM
[1]
  Ki: 26.7 nM
[2]
  Ki: 52.6 nM
[3]
  Ki: 321 nM
[4]
  Ratio: 32

## CN1CCC2(c3cccc(O)c3)CC(=O)/C(=C/c3ccccc3)C1C2 (single isomer, unassigned; (+)) [listing 1 of 2 here]
[4]
  Ratio: 79

## CN1CCC2(c3cccc(O)c3)CC(=O)/C(=C/c3ccc4ccccc4c3)C1C2 (stereo not drawn)
[5]
  Ki: > 500 nM
[1]
  Ki: 2.2 nM
[2]
  Ki: 80.2 nM
[3]
  Ki: 142 nM
[4]
  Ratio: 0.21

## CN1CCC2(c3cccc(O)c3)CC(=O)/C(=C/c3cccc(Cl)c3)C1C2 (stereo in doubt; (-)-7) [listing 2 of 2 here]
[5]
  Ki: > 500 nM
[1]
  Ki: 47.6 nM
[2]
  Ki: 123 nM
[3]
  Ki: 386 nM

## CN1CCC2(c3cccc(O)c3)CC(=O)/C(=C/c3ccccc3)C1C2 (single isomer, unassigned; (+)) [listing 2 of 2 here]
[5]
  Ki: 1090 nM
[1]
  Ki: 37.6 nM
[2]
  Ki: 16.5 nM
[3]
  Ki: 735 nM

## COc1ccc(/C=C2/C(=O)CC3(c4cccc(O)c4)CCN(C)C2C3)cc1 (single isomer, unassigned; (+)) [listing 2 of 2 here]
[5]
  Ki: > 500 nM
[1]
  Ki: 3.9 nM
[2]
  Ki: 21.6 nM
[3]
  Ki: 127 nM

## COc1cccc(/C=C2/C(=O)CC3(c4cccc(O)c4)CCN(C)C2C3)c1 (stereo in doubt; 6) [listing 2 of 2 here]
[5]
  Ki: > 500 nM
[1]
  Ki: 11.8 nM
[2]
  Ki: 44.3 nM
[3]
  Ki: > 400 nM

## CN1CCC2(c3cccc(O)c3)CC(=O)/C(=C/c3cccc(Cl)c3)C1C2 (stereo in doubt; 7) [listing 2 of 2 here]
[5]
  Ki: 246 nM
[1]
  Ki: 23.2 nM
[2]
  Ki: 34.5 nM
[3]
  Ki: 222 nM
